Reference: ChEMBL document CHEMBL3769384, “Discovery of Tetrahydropyrazolopyridine as Sphingosine 1-Phosphate Receptor 3 (S1P3)-Sparing S1P1 Agonists Active at Low Oral Doses” (J Med Chem, 2016)
Active and inactive are the calls of the source. No cut-off for these calls is given here.

Columns and labels:
Rattus norvegicus [1] = experiment: Lymphopenia activity in Lewis rat at 1 mg/kg, po measured after 2 to 4 hrs; type: functional, organism-based
[2] = molecular target: T1, Sphingosine 1-phosphate receptor 1 (Homo sapiens, UniProt P21453); experiment: Agonist activity at human S1P1 receptor expressed in RH7777 cells by [35S]GTP-gammaS accumulation assay; type: cell-based
In short: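 RH7777 S1P1 membranes (1.5 µg/well) precoupled 30 min on ice to WGA SPA beads in 20 mM HEPES, 10 mM MgCl2, 100 mM NaCl, pH 7.4, with 10 µM GDP and 90 µg/mL saponin (final). 0.5 nM [35S]GTPγS final added to compound; plates read immediately by scintillation proximity.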

[3] = molecular target: T1, Sphingosine 1-phosphate receptor 1; experiment: Agonist activity at human S1P1 receptor expressed in CHO-K1 EDG1 cells by beta-arrestin recruitment assay; type: cell-based
In short: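 CHO-K1 cells stably expressing beta-arrestin 2 and S1P1 fused to complementing beta-galactosidase fragments; grown to 80% confluency, harvested enzyme-free, resuspended in HEPES/BSA assay buffer pH 7.4. Cells at 1x10^4/well added to compound in DMSO, 90 min at 37°C/5% CO2, then 15 min at room temperature; chemiluminescent detection mix 60 min at room temperature, luminescence read.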

[4] = Lipophilicity, log D of the compound at pH 7.4 by chromatography; type: physicochemical; details: buffer
[5] = molecular target: Sphingosine 1-phosphate receptor 3 (Homo sapiens, UniProt Q99500); experiment: Agonist activity at human S1P3 receptor expressed in RBL cells by [35S]GTP-gammaS accumulation assay; type: cell-based
In short: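 Sucrose-gradient-purified RBL S1P3 membranes (0.44 µg/well) precoupled 30 min on ice to WGA SPA beads with 2 µg/well saponin in HEPES/MgCl2/NaCl buffer pH 7.4. 5 µM GDP final and 0.3 nM [35S]GTPγS final added, then dispensed onto compound in DMSO. Read by scintillation proximity after 3 h at room temperature.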

Rattus norvegicus [6] = experiment: Lymphopenia activity in Lewis rat at 1 mg/kg, po measured at 8 hrs; type: functional, organism-based
Rattus norvegicus [7] = experiment: Lymphopenia activity in Lewis rat at 1 mg/kg, po measured after 24 hrs; type: functional, organism-based

Chain of Sphingosine 1-phosphate receptor 3 (Q99500 whole entry): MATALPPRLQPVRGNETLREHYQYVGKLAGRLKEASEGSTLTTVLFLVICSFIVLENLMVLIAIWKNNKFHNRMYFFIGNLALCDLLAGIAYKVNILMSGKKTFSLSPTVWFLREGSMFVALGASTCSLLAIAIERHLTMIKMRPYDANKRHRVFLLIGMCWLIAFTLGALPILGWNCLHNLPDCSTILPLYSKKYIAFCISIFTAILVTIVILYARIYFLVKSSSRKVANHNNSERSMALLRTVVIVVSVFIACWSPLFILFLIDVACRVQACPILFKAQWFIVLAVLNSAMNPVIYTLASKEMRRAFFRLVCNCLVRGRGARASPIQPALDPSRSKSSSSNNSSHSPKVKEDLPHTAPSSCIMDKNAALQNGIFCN
T1 sequence (P21453 whole entry): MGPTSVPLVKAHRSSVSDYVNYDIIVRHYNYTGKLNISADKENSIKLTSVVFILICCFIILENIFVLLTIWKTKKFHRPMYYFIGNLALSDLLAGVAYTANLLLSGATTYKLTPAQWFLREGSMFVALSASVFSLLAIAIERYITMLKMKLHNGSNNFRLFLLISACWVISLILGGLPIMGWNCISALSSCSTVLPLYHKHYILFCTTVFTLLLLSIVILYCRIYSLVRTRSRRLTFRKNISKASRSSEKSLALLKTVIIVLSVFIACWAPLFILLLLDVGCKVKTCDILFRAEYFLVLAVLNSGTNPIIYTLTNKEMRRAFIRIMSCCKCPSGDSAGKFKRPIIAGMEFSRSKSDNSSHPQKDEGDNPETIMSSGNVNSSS

With CCCCCCCCc1ccc(CCC(N)(CO)CO)cc1 the Activity (Rattus norvegicus [1]) was “Active”.

CC(C)Oc1ccc(-c2nnc(N3CCC(N4CCCC(C(=O)O)C4)CC3)s2)cc1Cl (stereo unspecified) gave an EC50 [2] of 3980 nM.

Molecule Cc1c(-c2noc(-c3ccc(OC(C)C)c(C#N)c3)n2)ccc2c1CCN(CCC(=O)O)C2 has an EC50 [3] of 5.01 nM, an EC50 [2] of 31.6 nM and a chromatographic logD [4] of 3.41. The EC50 [5] was > 39800 nM.

CC(C)Oc1ccc(-c2nnc(-n3cc4c(n3)CCNC4)s2)cc1Cl showed an EC50 [3] of 631 nM, an EC50 [2] of 631 nM and a chromatographic logD [4] of 4.44. The EC50 [5] was > 31600 nM.

For Cc1c2c(nn1-c1nnc(-c3ccc(OC(C)C)c(C#N)c3)s1)CCNC2, the EC50 [3] was 63.1 nM, the EC50 [2] was 100 nM and the chromatographic logD [4] was 3.73. The EC50 [5] was > 31600 nM.

Molecule CC(C)Oc1ccc(-c2nnc(-n3cc4c(n3)CCN(CCCC(=O)O)C4)s2)cc1Cl has an EC50 [3] of 5.01 nM, an EC50 [2] of 12.6 nM and a chromatographic logD [4] of 3.56. For the same molecule, the EC50 [5] was > 31600 nM.

In the case of CC(C)Oc1ccc(-c2nnc(-n3cc4c(n3)CCN(CCC(=O)O)C4)s2)cc1C#N, the Activity (Rattus norvegicus [6]) is reported as “Active”, the Activity (Rattus norvegicus [1]) is reported as “Active” and the EC50 [3] is reported as 5.01 nM. For the same molecule, the EC50 [2] was 50.1 nM, the chromatographic logD [4] was 2.58 and the EC50 [5] was > 31600 nM.

In the case of CC(C)Oc1ccc(-c2nnc(-n3ncc4c3CCN(CCC(=O)O)C4)s2)cc1Cl, the Activity (Rattus norvegicus [1]) is reported as “inactive”, the EC50 [3] is reported as 50.1 nM and the EC50 [2] is reported as 126 nM. It also gave a chromatographic logD [4] of 3.54 and an EC50 [5] of 20000 nM.

With Cc1nn(-c2nnc(-c3ccc(OC(C)C)c(Cl)c3)s2)c(C)c1CCC(=O)O the EC50 [3] was 20 nM, the EC50 [2] was 39.8 nM and the chromatographic logD [4] was 4.3. The EC50 [5] was > 31600 nM.

Work on CC(C)Oc1ccc(-c2nnc(-n3ncc4c3CCNC4)s2)cc1Cl yielded an EC50 [3] of 794 nM, an EC50 [2] of 398 nM and a chromatographic logD [4] of 4.87. For the same molecule, the EC50 [5] was > 31600 nM.

In the case of CC(C)Oc1ccc(-c2nnc(-n3cc4c(n3)CCN(CCC(=O)O)C4)s2)cc1Cl, the Activity (Rattus norvegicus [1]) is reported as “Active”, the EC50 [3] is reported as 3.98 nM and the EC50 [2] is reported as 12.6 nM. The chromatographic logD [4] was 3.26, the EC50 [5] was > 31600 nM and the Activity (Rattus norvegicus [7]) was “inactive”.

CC(C)Oc1ccc(-c2nnc(Nc3ccc(CC(=O)O)cc3)s2)cc1Cl showed an EC50 [2] of 1260 nM.

For Cc1nc(C)c(-c2nnc(-c3ccc(OC(C)C)c(Cl)c3)s2)s1, the EC50 [2] was 251 nM, the chromatographic logD [4] was 7.76 and the EC50 [5] was > 31600 nM.

In the case of Cc1[nH]ncc1-c1nnc(-c2ccc(OC(C)C)c(Cl)c2)s1, the EC50 [2] is reported as 126 nM, the chromatographic logD [4] is reported as 5.45 and the EC50 [5] is reported as > 31600 nM.

With CC(C)Oc1ccc(-c2nnc(NCCNCCC(=O)O)s2)cc1Cl the EC50 [2] was > 31600 nM.

With Cc1c2c(nn1-c1nnc(-c3ccc(OC(C)C)c(C#N)c3)s1)CNCC2 the EC50 [3] was 158 nM, the chromatographic logD [4] was 4.23 and the EC50 [5] was > 31600 nM.

In the case of CC(C)Oc1ccc(-c2nnc(-n3cncn3)s2)cc1Cl, the EC50 [2] is reported as 501 nM, the chromatographic logD [4] is reported as 6.18 and the EC50 [5] is reported as > 31600 nM.

For Cc1c2c(nn1-c1nnc(-c3ccc(OC(C)C)c(C#N)c3)s1)CCN(CCC(=O)O)C2, the Activity (Rattus norvegicus [6]) was “Active”, the Activity (Rattus norvegicus [1]) was “Active” and the EC50 [3] was 3.16 nM. For the same molecule, the EC50 [2] was 15.8 nM, the chromatographic logD [4] was 2.76 and the EC50 [5] was > 31600 nM.

With CC(C)Oc1ccc(-c2nnc(-c3cn[nH]c3)s2)cc1Cl the EC50 [2] was 631 nM, the chromatographic logD [4] was 5 and the EC50 [5] was > 31600 nM.

CC(C)Oc1ccc(-c2nnc(N3CCNCC3)s2)cc1Cl showed an EC50 [2] of 6310 nM.

In the case of CC(C)Oc1ccc(-c2nnc(-c3cnn(CCN4CCOCC4)c3)s2)cc1Cl, the EC50 [2] is reported as 10000 nM, the chromatographic logD [4] is reported as 5.59 and the EC50 [5] is reported as > 31600 nM.

With CC(C)Oc1ccc(-c2nnc(-c3cncn3C)s2)cc1Cl the EC50 [2] was 63.1 nM, the chromatographic logD [4] was 5.7 and the EC50 [5] was > 31600 nM.

For CC(C)Oc1ccc(-c2nnc(-c3cnn(CC(=O)O)c3)s2)cc1Cl, the EC50 [2] was 25100 nM, the chromatographic logD [4] was 2.82 and the EC50 [5] was > 31600 nM.

With CC(C)Oc1ccc(-c2nnc(NCCN)s2)cc1Cl the EC50 [2] was > 31600 nM.

Work on CC(C)Oc1ccc(-c2nnc(N3CCOc4c(CCC(=O)O)cccc43)s2)cc1Cl yielded an EC50 [2] of 251 nM.

Work on Cc1c2c(nn1-c1nnc(-c3ccc(OC(C)C)c(Cl)c3)s1)CCNC2 yielded an EC50 [3] of 158 nM, an EC50 [2] of 126 nM and a chromatographic logD [4] of 5.32. The EC50 [5] was > 31600 nM.

In the case of Cc1c(-c2nnc(-c3ccc(OC(C)C)c(Cl)c3)s2)cnn1CCC(=O)O, the EC50 [2] is reported as 2510 nM, the chromatographic logD [4] is reported as 3.16 and the EC50 [5] is reported as > 31600 nM.

In the case of CC(C)Oc1ccc(-c2nnc(NC3=CCNCC3)s2)cc1Cl, the EC50 [2] is reported as 1580 nM.

With CC(C)Oc1ccc(-c2nnc(-c3ccnn3C)s2)cc1Cl the EC50 [2] was 251 nM, the chromatographic logD [4] was 7.04 and the EC50 [5] was > 31600 nM.

Molecule Cc1nn(-c2nnc(-c3ccc(OC(C)C)c(Cl)c3)s2)c(C)c1CC(=O)O has an EC50 [3] of 1580 nM, an EC50 [2] of 1000 nM and a chromatographic logD [4] of 3.62. For the same molecule, the EC50 [5] was > 31600 nM.

With Cc1c2c(nn1-c1nnc(-c3ccc(OC(C)C)c(C#N)c3)s1)CCN(CC(=O)O)C2 the EC50 [3] was 100 nM, the chromatographic logD [4] was 2.88 and the EC50 [5] was > 31600 nM.

For CC(C)Oc1ccc(-c2nnc(-n3cc4c(n3)CCN(CCCC(=O)O)C4)s2)cc1C#N, the EC50 [3] was 6.31 nM, the chromatographic logD [4] was 2.87 and the EC50 [5] was > 31600 nM.

For CC(C)Oc1ccc(-c2nnc(-c3ccno3)s2)cc1Cl, the EC50 [2] was 1000 nM, the chromatographic logD [4] was 6.93 and the EC50 [5] was > 31600 nM.

Work on CC(C)Oc1ccc(-c2nnc(-c3ccccc3)s2)cc1Cl yielded an EC50 [2] of 251 nM, a chromatographic logD [4] of 8.65 and an EC50 [5] of 20000 nM.

In the case of CC(C)Oc1ccc(-c2nnc(N3CCc4cc(CCC(=O)O)ccc43)s2)cc1Cl, the EC50 [2] is reported as 100 nM.

CC(C)Oc1ccc(-c2nnc(-n3cc4c(n3)CCNC4)s2)cc1C#N showed an EC50 [3] of 126 nM, an EC50 [2] of 501 nM and a chromatographic logD [4] of 3.37. The EC50 [5] was > 31600 nM.

For CC(C)Oc1ccc(-c2nnc(NC3CCN(CC(=O)O)CC3)s2)cc1Cl, the EC50 [2] was 2510 nM.
